Results reported in ChEMBL document CHEMBL4145465, “Design, synthesis and biological evaluation of novel ring-opened cromakalim analogues with relaxant effects on vascular and respiratory smooth muscles and as stimulators of elastin synthesis” (Eur J Med Chem, 2018).
pEC50: −log10 of the molar value. Active and inactive are the calls of the source. The calls are words filed in the database; no cut-off is given here.

Tests used:
[1] = system: Thoracic aorta; test: Vasorelaxing activity in Wistar rat endothelium-intact thoracic aorta ring assessed as reduction in 30 mM KCl-induced contraction at 300 uM after 15 mins relative to DMSO; conditions: 0.25 h
[2] = system: Thoracic aorta; test: Vasorelaxing activity in Wistar rat endothelium-intact thoracic aorta ring assessed as reduction in 30 mM KCl-induced contraction after 15 mins; conditions: 0.25 h
[3] = system: Trachea; test: Tracheorelaxant activity in Wistar rat trachea tonus assessed as reduction in 30 mM KCl-induced contraction at 100 uM after 15 mins relative to control; type: functional; conditions: 0.25 h
Summary of the method: (§1)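 Trachea rings (3-4 mm) from female Wistar rats were held in a 10 ml organ bath under the same conditions as the aorta and contracted with 30 mM KCl. Compound in DMSO was added cumulatively. EC50 was derived by non-linear regression; Emax is % relaxation at 100 µM.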

[4] = system: Trachea; test: Tracheorelaxant activity in Wistar rat trachea tonus assessed as reduction in 30 mM KCl-induced contraction after 15 mins; type: functional, tissue-based; conditions: 0.25 h
Summary of the method: as §1

[5] = system: Trachea/thoracic aorta; test: Ratio of EC50 for Wistar rat trachea tonus to EC50 for Wistar rat endothelium-denuded thoracic aorta ring; type: functional; conditions: in the assay text read “endothelium-intact” for “endothelium-denuded”
Summary of the method: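 Ratio of trachea EC50 to aorta EC50, both measured against 30 mM KCl contraction in female Wistar rat rings, with cumulative compound addition in DMSO and EC50 from non-linear regression.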

[6] = system: VSMC; test: Induction of elastin synthesis in rat VSMC at 20 uM after 48 hrs by ELISA; type: functional, cell-based
Summary of the method: (§2)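 Rat aortic VSMCs (collagenase/elastase digestion of intima-media, grown in DMEM 20% FBS on gelatin) serum-starved overnight in 1% FBS-DMEM, seeded 25000 cells/well, then exposed 48 h to compound in DMSO (<1% final); DMSO-only negative control, diazoxide reference. Fixed cells immunostained for elastin with HRP secondary, TMB substrate, absorbance 450 nm; 5-7 wells per concentration.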

[7] = system: VSMC; test: Induction of elastin synthesis in rat VSMC at 50 uM after 48 hrs by ELISA relative to control; type: functional
Summary of the method: as §2

Structure (SMILES)	pEC50 [2]	Emax [1] [%]	further results
COc1ccc(OC)c(CNC(=O)NS(=O)(=O)c2ccccc2)c1	< 3.52	-20.3	
Cc1ccc(OCc2ccccc2)c(C(C)NC(=O)N(C)S(=O)(=O)c2ccccc2)c1 (stereo not given)	4.17	86.1	
CCOc1ccc(Cl)cc1C(C)NC(=O)NS(=O)(=O)c1ccccc1 (stereo not given)	< 3.52	15.8	
COc1ccc(OC)c(CNC(=O)NS(=O)(=O)c2ccc(C)cc2)c1	< 3.52	-14.5	
COc1ccc(OC)c(CNC(=O)NS(=O)(=O)c2ccc(Cl)cc2)c1	< 3.52	-28	
Cc1ccc(S(=O)(=O)NC(=O)NC(C)c2cc(Br)ccc2OC(C)C)cc1 (stereo not given)	4.21	93.2	
CC(NC(=O)N(C)S(=O)(=O)c1ccc(Cl)cc1)c1cc(Br)ccc1OCc1ccccc1 (stereo not given)	3.84	97.3	
CC(C)Oc1ccc(Br)cc1C(C)NC(=O)N(C)S(=O)(=O)c1ccccc1 (racemic)	4.49	81.5	
COc1ccc(Cl)cc1C(C)NC(=O)NS(=O)(=O)c1ccc(C)cc1 (racemic)	< 3.52	36.6	
COc1ccc(Br)cc1C(C)NC(=O)NS(=O)(=O)c1ccc(Cl)cc1 (racemic)	4.09	82.6	
CC(NC(=O)NS(=O)(=O)c1ccccc1)c1cc(Br)ccc1OCc1ccccc1 (racemic)	3.89	92.3	
Cc1ccc(OCc2ccccc2)c(C(C)NC(=O)N(C)S(=O)(=O)c2ccc(Cl)cc2)c1 (racemic)	3.85	76.9	
CCOc1ccc(Cl)cc1C(C)NC(=O)NS(=O)(=O)c1ccc(C)cc1 (racemic)	< 3.52	45.5	
CCOc1ccc(Br)cc1C(C)NC(=O)NS(=O)(=O)c1ccc(C)cc1 (racemic)	< 3.52	62.2	
CCOc1ccc(F)cc1C(C)NC(=O)NS(=O)(=O)c1ccc(C)cc1 (racemic)	< 3.52	26.2	
CC(C)Oc1ccc(Br)cc1C(C)NC(=O)N(C)S(=O)(=O)c1ccc(Cl)cc1 (racemic)	4.36	93.7	
Cc1ccc(S(=O)(=O)NC(=O)NC(C)c2ccccc2OCc2ccccc2)cc1 (racemic)	< 3.70	84.7	
COc1ccc(Br)cc1C(C)NC(=O)NS(=O)(=O)c1ccccc1 (racemic)	< 3.52	45.5	
COc1ccc(F)cc1C(C)NC(=O)NS(=O)(=O)c1ccc(Cl)cc1 (racemic)	< 3.52	54.7	
CC(C)Oc1ccc(Br)cc1C(C)NC(=O)NS(=O)(=O)c1ccccc1 (racemic)	3.84	73.2	
Cc1ccc(S(=O)(=O)N(C)C(=O)NC(C)c2cc(Br)ccc2OCc2ccccc2)cc1 (racemic)	4.17	47.9	
CCOc1ccc(Br)cc1C(C)NC(=O)N(C)S(=O)(=O)c1ccc(Cl)cc1 (racemic)	4.25	71	

Structure (SMILES)	pEC50 [2]	Emax [1] [%]	further results
Cc1ccc(OCc2ccccc2)c(C(C)NC(=O)NS(=O)(=O)c2ccccc2)c1 (racemic)	< 3.70	90.7	
CCOc1ccc(Cl)cc1C(C)NC(=O)NS(=O)(=O)c1ccc(Cl)cc1 (racemic)	3.55	69.7	
CC(NC(=O)NS(=O)(=O)c1ccccc1)c1ccccc1OCc1ccccc1 (racemic)	< 3.70	59	
CC(C)Oc1ccc(Br)cc1C(C)NC(=O)NS(=O)(=O)c1ccc(Cl)cc1 (racemic)	3.91	100	
Cc1ccc(S(=O)(=O)N(C)C(=O)NC(C)c2cc(C)ccc2OCc2ccccc2)cc1 (racemic)	3.74	82.9	
Cc1ccc(S(=O)(=O)N(C)C(=O)NC(C)c2cc(Br)ccc2OC(C)C)cc1 (racemic)	4.46	102	
COc1ccc(Cl)cc1C(C)NC(=O)NS(=O)(=O)c1ccc(Cl)cc1 (racemic)	< 3.52	40.9	
CC(NC(=O)NS(=O)(=O)c1ccc(Cl)cc1)c1ccccc1OCc1ccccc1 (racemic)	3.80	103	
COc1ccc(Br)cc1C(C)NC(=O)NS(=O)(=O)c1ccc(C)cc1 (racemic)	< 3.52	67.6	
Cc1ccc(S(=O)(=O)NC(=O)NC(C)c2cc(Br)ccc2OCc2ccccc2)cc1 (racemic)	3.86	92.5	
CCOc1ccc(Br)cc1C(C)NC(=O)NS(=O)(=O)c1ccc(Cl)cc1 (racemic)	3.77	77.6	
CCOc1ccc(F)cc1C(C)NC(=O)NS(=O)(=O)c1ccccc1 (racemic)	< 3.52	46.4	
CCOc1ccc(Br)cc1C(C)NC(=O)NS(=O)(=O)c1ccccc1 (racemic)	< 3.52	35.9	
CC(NC(=O)N(C)S(=O)(=O)c1ccc(Cl)cc1)c1ccccc1OCc1ccccc1 (racemic)	4.42	91.1	
CC(NC(=O)N(C)S(=O)(=O)c1ccccc1)c1cc(Br)ccc1OCc1ccccc1 (racemic)	4.22	56.8	
Cc1ccc(S(=O)(=O)NC(=O)NC(C)c2cc(C)ccc2OCc2ccccc2)cc1 (racemic)	4.04	106	
CCOc1ccc(F)cc1C(C)NC(=O)NS(=O)(=O)c1ccc(Cl)cc1 (racemic)	< 3.52	52.7	
COc1ccc(Cl)cc1C(C)NC(=O)NS(=O)(=O)c1ccccc1 (racemic)	< 3.52	16.4	
COc1ccc(F)cc1C(C)NC(=O)NS(=O)(=O)c1ccc(C)cc1 (racemic)	< 3.52	-4.5	
COc1ccc(F)cc1C(C)NC(=O)NS(=O)(=O)c1ccccc1 (racemic)	< 3.52	1.2	
CC1=Nc2ccc(Cl)cc2S(=O)(=O)N1 [DIAZOXIDE]			Activity [6]: inactive; Activity [7]: 92%

More lines, main results first:

pEC50 [2]	Structure (SMILES)	Emax [1] [%]	further results
4.68	COc1ccc(OC)c(CNC(=O)N(C)S(=O)(=O)c2ccc(C)cc2)c1	92.7	
4.74	COc1ccc(OC)c(CNC(=O)N(C)S(=O)(=O)c2ccc(Cl)cc2)c1	93.6	
4.67	COc1ccc(OC)c(CNC(=O)N(C)S(=O)(=O)c2ccccc2)c1	100	Emax [3]: 150%; pEC50 [4]: 4.73; Ratio EC50 [5]: 0.9
4.98	CCOc1ccc(Cl)cc1C(C)NC(=O)N(C)S(=O)(=O)c1ccccc1 (stereo not given)	104	Activity [6]: inactive; Activity [7]: Active
4.72	COc1ccc(Br)cc1C(C)NC(=O)N(C)S(=O)(=O)c1ccc(C)cc1 (stereo not given)	97.7	Emax [3]: 143%; pEC50 [4]: 4.89; Ratio EC50 [5]: 0.7
4.84	CCOc1ccc(Cl)cc1C(C)NC(=O)N(C)S(=O)(=O)c1ccc(Cl)cc1 (racemic)	105	
4.86	COc1ccc(Cl)cc1C(C)NC(=O)N(C)S(=O)(=O)c1ccc(C)cc1 (racemic)	107	
5.11	CCOc1ccc(F)cc1C(C)NC(=O)N(C)S(=O)(=O)c1ccc(C)cc1 (racemic)	104	
4.51	Cc1ccc(S(=O)(=O)N(C)C(=O)NC(C)c2ccccc2OCc2ccccc2)cc1 (racemic)	93.2	
4.70	CCOc1ccc(Br)cc1C(C)NC(=O)N(C)S(=O)(=O)c1ccccc1 (racemic)	104	Emax [3]: 137%; pEC50 [4]: 5.08; Ratio EC50 [5]: 0.4
4.93	COc1ccc(F)cc1C(C)NC(=O)N(C)S(=O)(=O)c1ccc(C)cc1 (racemic)	106	
5.00	COc1ccc(F)cc1C(C)NC(=O)N(C)S(=O)(=O)c1ccccc1 (racemic)	109	
4.90	COc1ccc(F)cc1C(C)NC(=O)N(C)S(=O)(=O)c1ccc(Cl)cc1 (racemic)	101	
4.91	CCOc1ccc(Cl)cc1C(C)NC(=O)N(C)S(=O)(=O)c1ccc(C)cc1 (racemic)	106	
4.77	COc1ccc(Br)cc1C(C)NC(=O)N(C)S(=O)(=O)c1ccccc1 (racemic)	98	Emax [3]: 125%; pEC50 [4]: 5.08; Ratio EC50 [5]: 0.5
4.72	COc1ccc(Br)cc1C(C)NC(=O)N(C)S(=O)(=O)c1ccc(Cl)cc1 (racemic)	93.6	Emax [3]: 125%; pEC50 [4]: 4.41; Ratio EC50 [5]: 2
4.70	COc1ccc(Cl)cc1C(C)NC(=O)N(C)S(=O)(=O)c1ccc(Cl)cc1 (racemic)	103	
4.61	CCOc1ccc(F)cc1C(C)NC(=O)N(C)S(=O)(=O)c1ccc(Cl)cc1 (racemic)	101	
4.54	CCOc1ccc(Br)cc1C(C)NC(=O)N(C)S(=O)(=O)c1ccc(C)cc1 (racemic)	90.8	
4.94	CCOc1ccc(F)cc1C(C)NC(=O)N(C)S(=O)(=O)c1ccccc1 (racemic)	106	
4.66	CC(NC(=O)N(C)S(=O)(=O)c1ccccc1)c1ccccc1OCc1ccccc1 (racemic)	92.3	
